# Assay outcomes (PubChem)
# Wee1 stabilizer: inhibitors of human Wee1 degradation; reporter increase, % at 5 µM; HeLa Luc-Wee1K328M stability, luciferase luminescence; 100% = proteasome inhibitor MG132 effect; P30291; 220,000 tested, 1.2% active;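 active = activation above the mean of all tested compounds plus 3 SD, set per screening run, cut at about 8.8% in these data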;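 note: cells exposed to compound for 20 h before luminescence read; 0% = DMSO alone and 100% = MG132 at 30 µM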
# HMGR II inh: blocks class II HMG-CoA reductase of Enterococcus faecalis; 190,000 tested, 0.41% active; AID 1066; inhibition, % at 10 µM; purified E. faecalis HMGR, NADPH absorbance 340 nm kinetic;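 active = inhibition above a set limit, the median over all tested compounds plus 3 SD, cut at about 9.5% in these data; inconclusive = no clear call, values can overlap the other calls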;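 note: enzyme runs in reverse so mevalonate oxidation gives rising NADPH absorbance; 0% = complete reaction with DMSO and 100% = background rate lacking mevalonate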
# RanGTP-Imp inh: inhibitors of RanGTP-importin-beta interaction, primary screen, biochemical, FRET, CFP-Ran, YFP-importin-beta, homogeneous | cell-free CFP-Ran/YFP-importin-beta FRET ratio | inhibition, % (no concentration beside the values) | 300,000 tested, 1.1% active | AID 2216;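 active = more than half of the replicate wells show a fall in the fluorescence ratio signal beyond about 16%, limit read from the data, passing the limit was not always enough; inconclusive = exactly half of the replicate wells pass the set limit; inactive = fewer than half of replicates pass the limit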;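 note: 0% = DMSO wells and 100% = Ran loaded with GDP instead of GTP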
# Runt-SMMHC FRET: inhibitors of human RUNX1 Runt domain binding to CBFb-SMMHC. Q01196+Q13951. Cerulean-Runt/Venus-CBFb-SMMHC FRET ratio 530/480, 1 h. inhibition, % at 20 µM. 220,000 tested, 0.74% active;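 active = mean inhibition across duplicate retests at 20 µM reaching about 50%, limit read from the data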;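 note: 0% = DMSO wells and 100% = wells with excess untagged CBFb-SMMHC; inhibitors lower the FRET ratio by blocking Runt binding to CBFb-SMMHC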
# Target sequence (Q01196 whole entry, looked up, the tested form may be a part): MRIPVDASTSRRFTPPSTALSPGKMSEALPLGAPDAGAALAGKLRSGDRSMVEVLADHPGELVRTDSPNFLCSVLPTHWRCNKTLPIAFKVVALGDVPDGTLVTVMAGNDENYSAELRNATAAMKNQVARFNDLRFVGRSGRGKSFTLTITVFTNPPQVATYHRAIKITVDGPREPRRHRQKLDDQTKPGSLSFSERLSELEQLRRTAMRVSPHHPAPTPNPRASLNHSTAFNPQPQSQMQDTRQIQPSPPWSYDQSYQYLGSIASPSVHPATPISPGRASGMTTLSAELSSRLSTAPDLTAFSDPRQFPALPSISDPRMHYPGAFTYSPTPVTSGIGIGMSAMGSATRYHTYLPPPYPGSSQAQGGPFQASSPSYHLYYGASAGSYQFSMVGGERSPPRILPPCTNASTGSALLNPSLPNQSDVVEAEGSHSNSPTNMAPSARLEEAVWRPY
# Target sequence (Q13951 whole entry, looked up, the tested form may be a part): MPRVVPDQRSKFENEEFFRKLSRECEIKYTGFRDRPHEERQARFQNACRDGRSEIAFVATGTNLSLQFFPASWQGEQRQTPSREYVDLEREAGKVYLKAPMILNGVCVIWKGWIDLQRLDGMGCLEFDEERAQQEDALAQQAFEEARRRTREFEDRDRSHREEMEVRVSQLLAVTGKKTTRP
# PHOSPHO1 inh: inhibitors of human PHOSPHO1 phosphatase | Q8TCT1 | recombinant PHOSPHO1, absorbance phosphatase assay | inhibition, % at 13.3 µM | 290,000 tested, 1.1% active | AID 1565; in the data active = inhibition above about 60%
# Runt-CBFb FRET: inhibitors of human RUNX1 Runt domain binding to CBFb; inhibition, % at 20 µM; Cerulean-Runt/Venus-CBFb FRET ratio 530/480, 1 h; Q01196+Q13951; 220,000 tested, 0.46% active;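 active = inhibition over about 50% at 20 µM in the single-dose screen, limit read from the data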;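 note: 0% = DMSO wells and 100% = excess unlabeled CBFb competitor control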
#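 System: Cerulean-labeled Runt domain protein | Quantity: 100 nM of each labeled protein | Schedule: 1 h compound exposure, room temperature | Detection: Fluorescence energy transfer, 422 nm excitation, 530/480 nm emission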
# * hit, by the source's call; u = inconclusive; x = no result given. This is a sample that favours compounds with a hit; in the whole collection about 3.4% have one here.
SMILES,Wee1 stabilizer,HMGR II inh,RanGTP-Imp inh,Runt-SMMHC FRET,PHOSPHO1 inh,Runt-CBFb FRET
Cc1ccc2nc(-c3sc4nc(C)ccc4c3N)[nH]c2c1,1.0,26.4*,1.8,-9.9,14.4,4.3
CCc1nn2c(=O)cc(COc3ccc(/C=C4\C(=N)N5N=C(C)SC5=NC4=O)cc3)nc2s1,-2.7,-0.5,-0.7,-5.6,60.6*,x
CCN1CCC2(CC1)C(C#N)=C(N)Oc1c2sc2nc(C)cc(C)c12,0.1,-1.5,27.9*,34.1,-13.6,6.9
CC(OC(=O)/C(C#N)=C/c1ccc(N(C)C)cc1)C(=O)N(C)Cc1ccccc1 (centres undefined),x,x,80.9*,x,9.6,x
O=C(CCN1CCC(c2ccc(Cl)s2)=N1)c1ccc(Cl)s1,7.8,x,16.4*,-8.9,-5.9,-9.4
O=C1CCC(c2ccccc2)N1C(=O)c1cccnc1 (centres undefined),-1.9,-5.5,33.8*,0.2,20.6,-2.5
CC1(C)Cc2c(sc3ncn4c(=S)[nH]nc4c23)CO1,-1.5,-7.1,2.3,59.5*,68.0*,46.1
CC[n+]1c(C)cc2c(sc3ccccc32)c1C,-2.3,-1.1,x,14.4,-49.6,1.9
COC(=O)/C(C#N)=C/c1c(N2CCN(c3ccc(OC)cc3)CC2)nc2c(C)cccn2c1=O,x,x,33.7*,x,10.6,x
CCN1CCc2c(sc(NC(=O)c3ccc(S(=O)(=O)N4CCCCCC4)cc3)c2C(=O)NC)C1,x,x,56.9*,x,17.4,x
CC(=O)Nc1ccc(OCC(O)Cn2c(C(C)C)nc3ccccc32)cc1 (centres undefined),-0.9,10.6*,-0.2,-0.3,-11.4,-2.9
CSc1ccc(C(=O)C2CCCN(C(=O)c3cccc(N4CCOCC4)c3)C2)cc1 (centres undefined),-1.7,2.5,1.0,3.4,28.3,-0.5
Cc1nc(NC(=O)c2ccc(Br)s2)sc1C(=O)N(C)C,10.7*,3.7,1.2,-1.6,24.3,-1.1
O=C(O)c1ccc(-n2nnnc2SCc2ccccc2Br)cc1,x,x,0.4,x,38.1,x
CC1OC(O[C@H]2CC[C@]3(C)C4C=C[C@]56OC[C@@]7(CC[C@@H](C)[C@H](C)C75)[C@H](O)C[C@@]6(C)[C@]4(C)CC[C@H]3C2(C)C)C(OC2OC(CO)C(O)C(O)C2OC2OCC(O)C(O)C2O)C(O)C1O (some centres undefined),x,x,0.5,0.5,30.9,4.8
CCn1c(SCC(=O)c2cc(C)n(-c3ccc(C(=O)OC)cc3)c2C)nnc1-c1cccnc1,0.0,-1.1,-3.0,2.2,-3.0,2.5
CCOC(=O)C1(Cc2cccc(OC)c2)CCN(Cc2ccccc2)CC1,2.3,-2.1,u,-4.1,19.5,-0.3
CC(O)C(=O)NCCOCCOCCNC(=O)C(C)O (centres undefined),9.5*,-1.1,-1.5,-11.2,46.1,-2.9
CCOC(=O)/C(C#N)=C/c1c(N2CCN(Cc3ccc4c(c3)OCO4)CC2)nc2c(C)cccn2c1=O,3.8,x,-36.4,-17.3,43.0,-11.1
CCCn1nc(C(=O)Nc2cc(C(=O)OC)ccc2C)c2ccccc2c1=O,-2.0,-2.1,3.8,2.9,-14.6,-1.8
COc1ccc(NC(=O)C2CC(=O)N/C(=N/N=C/c3ccco3)S2)cc1 (centres undefined),9.4*,x,-3.6,-0.1,9.0,4.7
O=C1Cc2cc(S(=O)(=O)NCc3ccccc3Cl)cc3c2N1CCC3,x,x,-1.5,x,46.9,x
COc1cc(C(=O)Oc2cccc(/C=N/NC(=O)c3cccnc3)c2)cc(OC)c1OC,x,x,u,x,27.5,x
O=C1c2ccccc2C(=O)C1c1ccnc2ccccc12,10.5*,-4.6,-4.8,-82.4,-1.2,-21.1
O=c1[nH]c(SCc2n[nH]c(=S)n2-c2ccccc2)nc2sc3c(c12)CCC3,0.6,0.2,1.6,20.7,84.8*,1.0
SMILES,Wee1 stabilizer,HMGR II inh,RanGTP-Imp inh,Runt-SMMHC FRET,PHOSPHO1 inh,Runt-CBFb FRET
COc1ccc(CCn2c(N)c(S(=O)(=O)c3cccs3)c3nc4ccccc4nc32)cc1OC,3.9,1.1,-2.3,6.3,1.7,x
Cc1ccc(/C=C2\SC(=S)N(CCC(=O)N3CCOCC3)C2=O)cc1,x,x,3.8,x,19.1,x
CCn1c(COc2ccccc2C)nnc1SCC(=O)CC(=O)Nc1ccccc1,11.9*,-3.3,3.8,0.7,69.4*,-7.7
Cc1c(C(=O)NN2CCN(C)CC2)cccc1[N+](=O)[O-],-4.4,-2.2,-0.7,5.4,60.5*,-1.8
Cc1ccc(CSc2nnc(-c3ccccc3N)c(=O)[nH]2)cc1,-2.3,-0.2,2.4,-4.0,102.0*,11.5
O=C(CSc1nnc(-c2cccnc2)o1)Nc1nccs1,x,x,4.7,x,x,x
Cc1ccc(C)c(S(=O)(=O)N2CCN(C(=O)CCNS(=O)(=O)c3ccccc3)CC2)c1,x,x,1.4,x,26.3,x
COC(=O)c1ccc(OCC(=O)Nc2ccsc2C(=O)OC)cc1,4.0,11.9*,-0.4,-0.4,16.3,-3.9
N#Cc1c(-c2ccc(Cl)cc2)c2c([nH]c1=O)-c1ccccc1OC2,-3.9,x,67.9*,81.5*,21.9,88.8*
Cc1cc(S(=O)(=O)Nc2ccc(N(C)C)cc2)c(C)s1,-3.5,-5.8,4.2,5.9,66.6*,8.9
CCCc1cc(NCc2ccccn2)n2c(nc3ccccc32)c1C#N,1.3,-2.9,-5.3,32.4,0.1,9.2
COC(=O)Cn1c(CCS(=O)(=O)c2ccc(C)c(C)c2)nc2ccccc21,-1.6,1.6,-2.2,-10.4,7.1,-0.8
COc1ccc(CCNC(=O)c2ccc3nc(-c4ccco4)c(-c4ccco4)nc3c2)cc1OC,-2.9,1.3,x,-62.0,69.5*,-8.7
N#CC1=C2SCC(O)(c3ccccc3)N2C(=O)CC1c1cccs1 (centres undefined),-1.7,-2.8,x,-0.6,13.5,-0.4
COc1cc(C2CC(=O)N3CN(c4ccccc4C)CSC3=C2C#N)cc(OC)c1OC (centres undefined),-1.3,-6.6,3.0,44.0,87.5*,20.7
CC(C)CN(C(=O)COC(=O)c1c(Cl)ccc(Cl)c1Cl)C1CCS(=O)(=O)C1 (centres undefined),8.8*,-1.2,-1.1,-0.7,-4.1,-2.1
COc1ccc(S(=O)CC(=O)Nc2ccccc2Cl)cc1 (centres undefined),9.7*,1.0,-1.0,1.9,12.0,0.4
C=CCN1C(=O)/C(=C2/Sc3ccc(OC)cc3N2CC)SC1=S,x,x,u,x,13.9,x
CCN(CC)c1ccc(NC(=O)/C=C\c2ccccc2Cl)cc1,8.5,-10.4,0.0,11.1,69.3*,7.5
Cc1nc2nc3c(cn2n1)C(=O)CC(C)(C)C3,2.5,3.6,u,4.4,0.9,-0.6
Cc1cc(OC(C)C(=O)NCc2cccnc2)c2c(C)cc(=O)oc2c1 (centres undefined),x,x,-1.5,x,22.5,x
O=C(CN1CCN(Cc2ccc(F)cc2)CC1)NCc1ccccc1,x,x,-8.5,x,39.0,x
O=c1cc(N2CCCCC2)nc2n1CCCS2,1.4,-8.7,158.9*,0.5,21.2,-0.8
Cc1cc(C)c(S(=O)(=O)c2ccccc2F)c(=O)[nH]1,x,x,-0.6,x,41.5,x
COCCn1c(=N)c(S(=O)(=O)c2ccc(F)cc2)cc2c(=O)n3cccc(C)c3nc21,x,x,-2.7,x,22.3,x
